Experimental data collected from several papers.
Compare with care: the assays were run in different laboratories.
Target: High affinity nerve growth factor receptor (NTRK1, Homo sapiens, UniProt P04629)

SMILES	read-out	method	tested at	remaining binding
CC(C)(O)c1cncc(-c2nc3ccc(F)cc3n2C2CC2)c1	cell-free assay	competition with immobilised ligand	1 µM	100%
N[C@@H]1CCN(c2nccc(-c3cnn4ncccc34)n2)C1	binding		1 µM	93%
COc1cnc(Nc2cccc(S(N)(=O)=O)c2)nc1N1CCN(c2ccccc2)C(=O)C1	binding	competition with immobilised ligand	1 µM	100%
NS(=O)(=O)c1cc(NC(=O)Cc2ccccc2)ccc1Oc1cccc(Cl)c1	cell-free assay	competition with immobilised ligand	1 µM	73%
CN(C)c1ncc(F)c(-c2cnn3ncccc23)n1	binding		1 µM	97%
CN1CCN(c2ccc(Nc3nccc(-c4cccc([N+](=O)[O-])c4)n3)cc2C(F)(F)F)CC1	binding		10 µM	13%
O=C(c1ccc(Nc2ncc(Cl)c(-c3ccc(Cl)s3)n2)cc1)N1CCC(N2CCCC2)CC1	binding	competition with immobilised ligand	1 µM	1.3%
F[C@@H]1CCN(c2nccc(-c3cnn4ncccc34)n2)C1	binding		1 µM	86%
c1cncc(-c2cccc(Nc3nccc(NC4CCCCC4)n3)c2)c1	binding	competition with immobilised ligand	10 µM	5.3%
CCN1CCN(Cc2ccc(C(=O)Nc3ccc(C)c(Oc4ccc5c(c4)CC(=O)N5)c3)cc2C(F)(F)F)CC1	binding	competition with immobilised ligand	1 µM	100%
O=C(c1ccc(Nc2nccc(-c3cc4ccccc4s3)n2)cc1)N1CCC(N2CCCC2)CC1	binding	competition with immobilised ligand	1 µM	25%
C=CC(=O)N1CCC(C(=O)NCC(=O)N2CCN(c3nc(-c4cnc(N)nc4C(F)F)nc(N4CCOCC4)n3)CC2)CC1	binding	competition with immobilised ligand	1 µM	81%
CN(CCCC(F)(F)F)c1nccc(-c2cnn3ncccc23)n1	binding		1 µM	100%
N#CC1(c2ccccn2)CCN(Cc2cc(C(=O)N3CCCC3)c(=O)n3ccccc23)CC1	cell-free assay	competition with immobilised ligand	1 µM	100%
CN(C)c1nccc(-c2cnn3ncccc23)n1	binding		1 µM	68%
Cc1cc(Nc2nccc(C)n2)cc(-c2cnc([C@@]3(O)CC[C@H](C(=O)O)C(C)(C)C3)s2)c1	binding	competition with immobilised ligand	1 µM	30.2%
